Shown are actives, neighbours in structure and some others; about 5% of the full set was active somewhere.
UPR CHOP act: activators of apoptotic arm of unfolded protein response (CHOP) | CHO-CHOP luciferase reporter, UPR activation, luminescence; percent of tunicamycin response over DMSO baseline | activation, % at 10 µM | hit rate 0.34% among 330,000 | AID 449763;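 active = at 10 µM dose, activation of 40% or more, normalized to positive control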;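 note: 100% = tunicamycin at 10 µg/mL and 0% = DMSO alone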
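System: CHO CHOP reporter cells. Amount: 500 cells per well. Buffer or medium: F12 medium, 10% FBS. Compound dosing: one dose, 10 µM in 0.5% DMSO. Incubation: 6 h compound exposure at 37 °C after overnight seeding. Technique: Steady-Glo luciferase luminescence. Benchmarks: tunicamycin and DMSO controls.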
Beta cell apopt: blocks beta cell apoptosis; hit rate 0.8% among 300,000; INS-1E cytokine-induced death, ATP luminescence, 48 h; percent of positive-control rescue, neutral wells zero; protection from apoptosis, % (no concentration beside the values);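 active = Every replicate reaches about 75%, or at least half do and their mean reaches it too, limit read from the data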;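 note: 0% = cytokine-treated negative control wells and 100% = positive control rescue; higher means more ATP so stronger rescue from cytokine killing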
Mdm2 MdmX PPI: disrupts the human Mdm2-MdmX interaction. SaOS-2 split-luciferase Mdm2/MdmX complementation, luminescence. inhibition, % at 8 µM. hit rate 3% among 330,000. AID 485346;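 active = inhibition of at least 50% at 8 µM in the primary screen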
Target sequence (O15151 whole entry, looked up): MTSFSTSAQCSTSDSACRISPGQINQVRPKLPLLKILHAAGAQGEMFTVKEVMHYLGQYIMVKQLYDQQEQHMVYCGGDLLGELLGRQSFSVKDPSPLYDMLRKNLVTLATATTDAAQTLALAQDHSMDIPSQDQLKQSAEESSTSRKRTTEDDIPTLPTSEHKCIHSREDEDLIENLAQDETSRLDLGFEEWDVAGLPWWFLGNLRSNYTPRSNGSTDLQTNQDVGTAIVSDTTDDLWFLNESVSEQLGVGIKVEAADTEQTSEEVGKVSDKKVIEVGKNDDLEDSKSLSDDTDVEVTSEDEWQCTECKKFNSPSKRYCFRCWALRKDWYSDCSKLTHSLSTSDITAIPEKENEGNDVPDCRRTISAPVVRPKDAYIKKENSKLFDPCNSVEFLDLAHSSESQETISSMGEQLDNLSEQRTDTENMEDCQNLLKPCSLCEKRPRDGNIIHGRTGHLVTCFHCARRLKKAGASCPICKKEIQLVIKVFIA
Target sequence (Q00987 whole entry, looked up): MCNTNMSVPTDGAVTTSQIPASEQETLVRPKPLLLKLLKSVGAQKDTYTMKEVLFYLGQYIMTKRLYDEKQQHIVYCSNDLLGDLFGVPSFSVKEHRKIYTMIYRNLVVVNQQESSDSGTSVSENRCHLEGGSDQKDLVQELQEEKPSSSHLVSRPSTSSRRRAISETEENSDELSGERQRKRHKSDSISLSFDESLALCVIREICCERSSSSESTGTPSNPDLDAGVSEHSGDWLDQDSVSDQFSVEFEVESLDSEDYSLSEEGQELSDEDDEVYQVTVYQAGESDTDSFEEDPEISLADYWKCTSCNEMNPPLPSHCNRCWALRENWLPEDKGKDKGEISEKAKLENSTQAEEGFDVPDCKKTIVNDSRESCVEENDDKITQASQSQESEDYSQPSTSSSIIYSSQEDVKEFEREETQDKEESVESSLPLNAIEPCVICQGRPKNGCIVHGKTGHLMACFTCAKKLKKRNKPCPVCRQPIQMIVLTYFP
T cruzi repl: T. cruzi replication inhibition. hit rate 1.4% among 300,000. T. cruzi beta-gal in NIH3T3, luminescence, 90 h. inhibition, % (concentration not given with the values);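 active = mean inhibition across valid replicates above about 55%, limit read from the data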;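 note: signal also drops with host cell toxicity which is not excluded here; 0% = plate median of DMSO wells and 100% = zero luminescence signal; higher percent means less beta-gal luminescence so fewer parasites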
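compound dosing = single 50 nL compound addition per well in DMSO | material = NIH/3T3 host cells with β-galactosidase reporter T. cruzi | input = 5,000 host fibroblasts per well | timing = ≥90 h infection period, 3 h prior cell attachment | read-out basis = percent inhibition of parasite-derived β-gal signal | detection = GalScreen β-gal luminescence, detergent lysis, 60 min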
CSC inhib: blocks cancer stem cells; cancer stem cell-like cells viability, luminescence; inhibition, % at 7.5 µM; hit rate 1.1% among 300,000; AID 2717; in the data active = inhibition above about 75%; tested in HMLE shEcad cells
XBP1 UPR activ: adaptive UPR (XBP1) activation; hit rate 0.33% among 330,000; AID 463104; CHO-XBP1 luciferase reporter, IRE1-XBP1 UPR activation, luminescence; percent of tunicamycin response, DMSO as zero; activation, % at 20 µM;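 active = versus positive control, 20 µM dose yields 30% or more activation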;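 note: 100% = tunicamycin at 10 µg/mL and 0% = DMSO only wells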
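Assay system: CHO-XBP1 luciferase reporter cells; Schedule: 6 h treatment, 37 °C; Detection: glow luminescence from Steady-Glo reagent; Benchmarks: high control tunicamycin 10 µg/mL final, low control DMSO vehicle only.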
Mdm2-MdmX conf: confirmation of human Mdm2/MdmX interaction inhibitors | AID 489028 | shares compounds with Mdm2 MdmX PPI | inhibition, % at 8 µM | hit rate 55% among 10,000 | Mdm2-MdmX binding, luminescent assay; in the data active = inhibition above about 40%
FLuc counter: inhibits full-length luciferase, flagging false Mdm2/MdmX hits. shares compounds with Mdm2 MdmX PPI. SaOS-2 full-length luciferase counterscreen, luminescence. inhibition, % at 8 µM. hit rate 77% among 6,200. AID 504607;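 active = mean inhibition at 8 µM reaching about 37%, which flags the compound as non-specific, limit read from the data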;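 note: p53-null SaOS-2 cells with luciferase driven by a doxycycline-inducible promoter; compound on cells about two nights before reading with doxycycline added after day one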
* marks the source's active call; other numbers are inactive results; · = not tested or not shown.

SMILES | UPR CHOP act | Beta cell apopt | Mdm2 MdmX PPI | T cruzi repl | CSC inhib | XBP1 UPR activ | Mdm2-MdmX conf | FLuc counter
CC(=O)N1CCc2cc(S(=O)(=O)Nc3ccc(C)cc3C)ccc21 | 0 | 4 | 26 | 4 | -3 | -6 | · | ·
CCCCCCCn1c(NC(=O)CC)nc2ccccc21 | 6 | 53 | 77* | 51 | 5 | 6 | 42* | 51*
Cc1cc(C)c2nc(SCC(=O)Nc3cc(C)on3)c(C#N)cc2c1 | 2 | 6 | 58* | -19 | -9 | 7 | 8 | ·
CC(C)c1ccc(C2c3[nH]c4ccccc4c3C[C@H]3C(=O)N(c4ccccc4C(=O)N4CCC[C@H]4C(=O)O)C(=O)N23)cc1 (stereo partly drawn) | -1 | -5 | 4 | 5 | -5 | -3 | · | ·
C#CCOCCOCCOCCNc1nc(N2CCN(C(=O)CCCCCCCCCCNC(=O)[C@@H](CCC(=O)O)n3cc(CCCCCN)nn3)CC2)nc(N2CCN(C(=O)CCCCCCCCCCNC(=O)[C@H](CCCCN)n3cc(C[C@@H](C)CC)nn3)CC2)n1 | 0 | 7 | 12 | · | 3 | -2 | · | ·
CCC1=C(OC(=O)N(CC)CC)N2C(=O)OC(=NCC3CC3)[C@]2(Cc2ccccc2)[C@H]2C1=CC[C@H]1C(=O)N(CC)C(=O)[C@H]12 | -1 | -2 | -9 | 35 | 16 | 1 | · | ·
COC(=O)/C(=C1/Oc2cc(C)oc(=O)c2S1)C(F)(F)F | 5 | -6 | 100* | 47 | -14 | -4 | 100* | 51*
C=CCn1c(COc2ccccc2)nnc1SCC(=O)N/N=C/c1ccc(C)cc1 | 5 | -8 | -7 | -8 | 7 | 3 | · | ·
N/C(=N\OC(=O)Nc1ccccc1)c1ncc(C(F)(F)F)cc1Cl | 2 | 0 | 51* | 6 | 4 | 6 | 4 | ·
COC(=O)CCSc1cc(NCCOC(C)=O)c([N+](=O)[O-])c2nonc12 | -2 | 3 | -15 | 4 | -1 | -2 | · | ·
CCOc1cc(CNC2CCCC2)c(Cl)cc1OCC(=O)Nc1ccccc1 | 3 | -2 | 5 | 30 | · | 5 | · | ·
O=C(NCCN1CCOCC1)c1ccccc1OCc1ccccc1 | 2 | -4 | 12 | · | -7 | 0 | · | ·
CC1CC(C)CN(S(=O)(=O)c2cccc(C(=O)OCCN3CCCC3=O)c2)C1 (stereo not drawn) | -4 | -2 | 21 | 5 | 4 | -4 | · | ·
N#CC(c1ccc(Cl)nn1)c1ccc(Cl)cc1Cl (stereo not drawn) | -4 | -7 | 56* | 4 | 3 | -5 | 18 | ·
COc1cc([C@@H]2c3cc4c(cc3[C@@H](O[C@@H]3O[C@@H]5CO[C@@H](C)O[C@H]5[C@H](O)[C@H]3O)[C@H]3COC(=O)[C@H]23)OCO4)cc(OC)c1O | 0 | 11 | 78* | -18 | 64 | -2 | 60* | 32
Cc1cccc(NC(=O)COn2nnc3ccc(S(C)(=O)=O)cc32)c1 | 0 | 0 | 2 | 4 | -11 | -3 | · | ·
COC(=O)c1[nH]c2c(c1C)C(=O)CC(c1cccs1)C2 (stereo not drawn) | -2 | 17 | 60* | 12 | 2 | 7 | 58* | 74*
Cc1onc(-c2c(Cl)cccc2Cl)c1C(=O)NCCc1ccncc1 | 0 | -6 | 4 | -7 | 14 | -2 | · | ·
Cc1ccc(NC(=O)CSc2nc(-c3ccco3)cc(C(F)(F)F)n2)cc1C | 1 | 4 | 44 | -4 | · | 1 | · | ·
CCOC(=O)NC(C(Cl)(Cl)Cl)S(=O)(=O)c1ccccc1 (stereo not drawn) | 0 | -11 | 4 | -28 | 9 | -1 | · | ·
Cc1ccccc1CS(=O)(=O)Cc1ccc(C(=O)NCc2cccnc2)o1 | -3 | 0 | -14 | -4 | -10 | -1 | · | ·
COC(=O)c1c(NC(=O)COC(=O)c2ccc(NC(=O)CC#N)cc2)sc2c1CCCCC2 | 5 | 2 | 64* | -5 | 0 | 13 | 2 | ·
CCN(CC)c1ccc(NC(=O)C2CCCN(S(=O)(=O)c3cnc[nH]3)C2)c(C)c1 (stereo not drawn) | 2 | -3 | -40 | -5 | -16 | -1 | · | ·
O=C(/C=C/c1ccc2c(c1)OCO2)Nc1nncs1 | 4 | · | -24 | 3 | 57 | -1 | · | ·
COc1ccc(OCC(=O)Nc2cccc3cccnc23)cc1 | 0 | 4 | 5 | -3 | -2 | 0 | · | ·
SMILES | UPR CHOP act | Beta cell apopt | Mdm2 MdmX PPI | T cruzi repl | CSC inhib | XBP1 UPR activ | Mdm2-MdmX conf | FLuc counter
CCC(C)Sc1cccc(-c2nc3ccc(Cl)cn3c2NCc2ccccc2)c1 (stereo not drawn) | 10 | 6 | 66* | 24 | 58 | 3 | 9 | ·
O=C(O)CC12CC3CC(C1)CC(n1cncn1)(C3)C2 | 0 | -15 | 17 | -38 | -17 | -2 | · | ·
Cc1nn(-c2ccccc2)c(C)c1/C=N/NC(=O)c1cc(-c2cccs2)[nH]n1 | 4 | 37 | 70* | -48 | 60 | 11 | 56* | 78*
CC(C)(C)Cc1nnc(NC(=O)CSc2ccccc2)s1 | 6 | · | -23 | -2 | 4 | -2 | · | ·
CC(=O)CSc1nc(N)c(C#N)c(-c2cccs2)c1C#N | -2 | 8 | 52* | 5 | -2 | -1 | 37 | 41*
O=C(Nc1nc2c(F)cc(F)cc2s1)c1ccco1 | 4 | 2 | -213 | -24 | 9 | 1 | · | ·
N#Cc1ccc(-c2cn(-c3ccccc3)c3[n+]2CCCS3)cc1 | -2 | -3 | 8 | 5 | -21 | -1 | · | ·
CCN(CC)C(=O)[C@H]1C[C@H](CC(=O)NCC23CC4CC(CC(C4)C2)C3)C(=O)N2CCc3c([nH]c4cc(-c5ccco5)ccc34)[C@]12C | 18 | · | 84* | · | · | 11 | 56* | 71*
Cc1c(Cl)cccc1NC(=S)N=Nc1c(O)n(CN2CCOCC2)c2ccccc12 | 14 | 46 | 82* | 63* | 61 | 7 | 63* | 51*
COc1cc(/C=N/NC(=O)c2cncc(Br)c2)cc([N+](=O)[O-])c1O | -1 | -3 | 56* | -5 | 11 | -2 | 50* | 48*
c1ccc(C2(CN3CCNC[C@H]3Cc3cccc4ccccc34)CC2)cc1 | 1 | -3 | 53* | 15 | 15 | 8 | 38 | 91*
O=C(NCc1ccccc1)c1cccc2c1C(=O)c1ccc(/C=C/c3ccccc3)cc1S2(=O)=O | -1 | 31 | 77* | · | · | 3 | 21 | ·
